Compound in series [1]: COc1cc(OC)c(C(=O)/C=C/c2ccccc2)c(O)c1CN1CCCCC1
The experiment in a line: Inhibition of Sprague-Dawley rat brain AChE using acetylthiocholin iodide as substrate at 2.2 uM by Michaelis-Menten equation. A digest of the protocol:
(§1)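 Kinetic analysis: Km and vmax were determined at several inhibitor concentrations. Ki for the free enzyme came from a linear replot of slope against inhibitor concentration. Ki′ for the enzyme–substrate complex came from a linear replot of intercept against inhibitor concentration.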

Compound in series [2]: COc1cc(OC)c(C(=O)/C=C/c2ccccc2)c(O)c1CN1CCCCC1
Put plainly: Inhibition of Sprague-Dawley rat brain AChE using acetylthiocholin iodide as substrate at 4.4 uM by Michaelis-Menten equation. The gist of the method:
as §1

The text below walks through data of ChEMBL document CHEMBL3352678, “Synthesis and acetylcholinesterase inhibitory activity of Mannich base derivatives flavokawain B” (Bioorg Med Chem Lett, 2014).

B1: Acetylcholinesterase (Rattus norvegicus), P37136 (protein)
chain: MRPPWYPLHTPSLASPLLFLLLSLLGGGARAEGREDPQLLVRVRGGQLRGIRLKAPGGPVSAFLGIPFAEPPVGSRRFMPPEPKRPWSGILDATTFQNVCYQYVDTLYPGFEGTEMWNPNRELSEDCLYLNVWTPYPRPTSPTPVLIWIYGGGFYSGASSLDVYDGRFLAQVEGTVLVSMNYRVGTFGFLALPGSREAPGNVGLLDQRLALQWVQENIAAFGGDPMSVTLFGESAGAASVGMHILSLPSRSLFHRAVLQSGTPNGPWATVSAGEARRRATLLARLVGCPPGGAGGNDTELISCLRTRPAQDLVDHEWHVLPQESIFRFSFVPVVDGDFLSDTPDALINTGDFQDLQVLVGVVKDEGSYFLVYGVPGFSKDNESLISRAQFLAGVRIGVPQASDLAAEAVVLHYTDWLHPEDPAHLRDAMSAVVGDHNVVCPVAQLAGRLAAQGARVYAYIFEHRASTLTWPLWMGVPHGYEIEFIFGLPLDPSLNYTVEERIFAQRLMQYWTNFARTGDPNDPRDSKSPRWPPYTTAAQQYVSLNLKPLEVRRGLRAQTCAFWNRFLPKLLSATDTLDEAERQWKAEFHRWSSYMVHWKNQFDHYSKQERCSDL
Turning to B1, the values for the Michaelis constant (Km) in series [1] and in series [2] were 4.18 mM and 4.63 mM, respectively. For the same protein, the Vmax in series [1] is 0.0288 deltaA/min; in series [2], 0.0212 deltaA/min.

Usually Km stands for the substrate concentration at which the rate is half of its maximum.
